Assay results from different studies.
Each line is one published result; the experiments were not run side by side.
PDE4D: 3',5'-cyclic-AMP phosphodiesterase 4D (PDE4D, Homo sapiens, UniProt Q08499)
KCNK18: Potassium channel subfamily K member 18 (KCNK18, Homo sapiens, UniProt Q7Z418)
MEP1B: Meprin A subunit beta (MEP1B, Homo sapiens, UniProt Q16820)
HDAC6: Protein deacetylase HDAC6 (HDAC6, Homo sapiens, UniProt Q9UBN7)
CDK7 with cyclin H: Cyclin-dependent kinase 7, with cyclin H (CDK7, Homo sapiens, UniProt P50613)
GRM7: Metabotropic glutamate receptor 7 (GRM7, Homo sapiens, UniProt Q14831)
F2: Prothrombin (F2, Homo sapiens, UniProt P00734)
Dihydroorotate dehydrogenase, mitochondrial, putative: Dihydroorotate dehydrogenase, mitochondrial, putative (Plasmodium vivax, UniProt A5K1N1)

SMILES	target	effect on	mode	technique	setting	IC50 [µM]
N#Cc1nc(NCc2cccc(-c3cc4ccccc4n3S(=O)(=O)c3ccccc3)c2)c2ncn(CCCO)c2n1	Cathepsin B-like cysteine protease (Trypanosoma brucei, UniProt Q6R7Z5)	enzyme activity	inhibitor			> 15
COc1ccc2c(Oc3ccc4c(C(=O)Nc5ccccc5N)cccc4c3)ccnc2c1	Tyrosine-protein kinase SYK (SYK, Homo sapiens, UniProt P43405)	enzyme activity	inhibitor			> 0.5
O=C1NC(=O)/C(=C/c2ccc(OCCNc3nc4c(cnn4C4CCCC4)c(=O)[nH]3)c(F)c2)S1	PDE4D	enzyme activity	inhibitor			0.495
CCOCc1nc(O)c(-c2nnc(Cc3ccc(Cl)cn3)o2)c(O)c1-c1c(OC)cccc1OC	5-hydroxytryptamine receptor 1B (HTR1B, Homo sapiens, UniProt P28222)	ligand displacement		radioligand		> 30
COc1cc(N2CCN(C)CC2)ccc1Nc1ncc2c(n1)N(C)c1ccccc1C(=O)N2	Mitogen-activated protein kinase 7 (MAPK7, Homo sapiens, UniProt Q13164)	enzyme activity	inhibitor	radiometric		1.2
COC(=O)C1=C(C)NC(C)=C(C(=O)OCCN(C)Cc2ccccc2)C1c1cccc([N+](=O)[O-])c1 (stereo not drawn)	KCNK18	ion flux	inhibitor			21.9
CC(C)C[C@H](NC(=O)[C@H](CCC(=O)O)NC(=O)[C@@H](NC(=O)[C@H](CO)NC(=O)[C@H](CCCCN)NC(=O)[C@H](CCC(N)=O)NC(=O)[C@H](Cc1ccc(O)cc1)NC(=O)[C@H](CCCNC(=N)N)NC(=O)[C@@H](N)CCCNC(=N)N)[C@@H](C)O)C(=O)O	Antigen peptide transporter 1/Antigen peptide transporter 2 (Homo sapiens, UniProt Q03518+Q03519)	ligand displacement				0.1
OCc1ccc2c(c1C#Cc1ccc(O)cc1)C(c1ccc(O)cc1)(c1ccc(O)cc1)c1cc(O)ccc1-2	PDE4D	enzyme activity	inhibitor			0.267
CC(C)Cc1ncc(Cc2ccc(O)cc2)[nH]c1=O	Calpain-1 catalytic subunit (CAPN1, Homo sapiens, UniProt P07384)	enzyme activity	inhibitor			3.9
O=C(CCN(Cc1ccncc1)Cc1ccc(Cl)c(O)c1F)NO	MEP1B	enzyme activity	inhibitor			0.703
NC(=O)c1cccc(-c2cccc(OC(=O)NC3CCCCC3)c2)c1	Liver carboxylesterase 1 (CES1, Homo sapiens, UniProt P23141)	enzyme activity	inhibitor			0.039
O=C(N[C@@H](Cc1c[nH]c2ccccc12)C(=O)O)c1ccc(Cl)cc1	Free fatty acid receptor 3 (FFAR3, Homo sapiens, UniProt O14843)	GTPγS binding	antagonist		cell membranes	> 31.6
CCCC[C@H](NC(=O)C1CN(C)C1)c1ncc(-c2cc3ccccc3nc2OC)[nH]1	HDAC6	enzyme activity	inhibitor			1.1
O=C(CCN(Cc1ccc(Cl)cc1F)Cc1ccc(Cl)c(O)c1F)NO	MEP1B	enzyme activity	inhibitor			0.274
C=CC(=O)Nc1ccc(N2CCC[C@@H](Nc3ncc(Cl)c(-c4c[nH]c5ccccc45)n3)C2)c(F)c1	CDK7 with cyclin H	enzyme activity	inhibitor	FRET		0.318
Cc1cn([C@H]2C[C@H](N=[N+]=[N-])[C@@H](CO)O2)c(=O)[nH]c1=O	Gag-Pol polyprotein, reverse transcriptase (gag-pol, Human immunodeficiency virus type 1 group M subtype B, UniProt P04585)	enzyme activity	inhibitor	ELISA		12.2
COc1ccc(-c2coc(-c3cc(OC(F)(F)F)ccc3-n3cncn3)n2)cc1OC	GRM7	calcium signal	antagonist			> 10
COc1cc(NCC(=O)Nn2c(C)nc3ccc(Cl)cc3c2=O)cc(OC)c1OC	F2	enzyme activity	inhibitor			63.5
COc1cc2c(NC3CCN(C)CC3)nc(N3CCCN(C)CC3)nc2cc1OCCCCCCN(C)C	Histone-lysine N-methyltransferase EHMT2 (EHMT2, Homo sapiens, UniProt Q96KQ7)	enzyme activity	inhibitor			1.5
CC(C)(C)n1nc(-c2cnc3cc(OC4CC4)ccc3c2)c(C(N)=O)c1N	Mitogen-activated protein kinase 1 (MAPK1, Homo sapiens, UniProt P28482)	cell-free assay				> 10
CC[C@H](C)[C@H](NC(C)=O)C(=O)N[C@@H](CCC(=O)O)C(=O)N[C@H](C(=O)N[C@H](C=O)CC(=O)O)[C@@H](C)O	Caspase-10 (CASP10, Homo sapiens, UniProt Q92851)	enzyme activity	inhibitor			0.0125

SMILES	target	effect on	mode	technique	setting	IC50 [µM]
CNC(=O)[C@H](Cc1ccccc1)NC(=O)[C@H](CC(C)C)[C@H](CSc1cccs1)C(=O)NO	Disintegrin and metalloproteinase domain-containing protein 8 (Homo sapiens, UniProt P78325)	enzyme activity	inhibitor	fluorescence		0.046
Cc1nc2ccccc2n1Cc1c(F)c(F)c(C(=O)NO)c(F)c1F	HDAC6	enzyme activity	inhibitor			3.5
COc1ccc(C2=NN(C3CCCCCC3)C(=O)[C@@H]3CC=CC[C@H]23)cc1-c1ccc(C(N)=O)cc1 (relative stereo)	PDE4D	enzyme activity	inhibitor			0.126
O=C(NO)c1ccc(Cn2c(C(F)(F)F)nc3ccccc32)cc1	HDAC6	enzyme activity	inhibitor			0.01
Cc1nc(Nc2ccc(S(F)(F)(F)(F)F)cc2)c2c(C(F)(F)F)noc2n1	Dihydroorotate dehydrogenase, mitochondrial, putative	enzyme activity	inhibitor	absorbance		0.066
COCCOC(=O)C1=C(C)NC(C)=C(C(=O)OC(C)C)C1c1cccc([N+](=O)[O-])c1 (stereo not drawn)	Potassium channel subfamily K member 9 (KCNK9, Homo sapiens, UniProt Q9NPC2)	ion flux	inhibitor			> 30
COc1cc(/C=N/n2c(C)nc3ccc(C)cc3c2=O)cc([N+](=O)[O-])c1O	F2	enzyme activity	inhibitor			210
Cc1nc(NC2CCc3cc(Br)ccc3C2)c2c(C)noc2n1 (stereo not drawn)	Dihydroorotate dehydrogenase, mitochondrial, putative	enzyme activity	inhibitor	absorbance		0.15
O=C(O)[C@H]1O[C@@H](O[C@H]2[C@H](O)[C@@H](NS(=O)(=O)O)[C@@H](OCCNS(=O)(=O)O)O[C@@H]2COS(=O)(=O)O)[C@H](O)[C@@H](O)[C@@H]1O[C@H]1O[C@H](COS(=O)(=O)O)[C@@H](O)[C@H](O)[C@H]1NS(=O)(=O)O	Coagulation factor X (F10, Bos taurus, UniProt P00743)	enzyme activity	inhibitor	absorbance		> 2
Cc1nc(Nc2ccc(C(F)(F)F)cc2)c2c(C(F)(F)F)noc2n1	Dihydroorotate dehydrogenase, mitochondrial, putative	enzyme activity	inhibitor	absorbance		0.076
CN(C)CC#Cc1ccc2[nH]c3c(c2c1)-c1nc(N)ncc1CCC3	Cyclin-dependent kinase 7 (CDK7, Homo sapiens, UniProt P50613)	enzyme activity	inhibitor	radiometric		> 10
CCCON(Cc1ccc(C(=O)NO)cc1)C(=O)Nc1ccc(N(C)C)cc1	HDAC6	enzyme activity	inhibitor	fluorescence		0.022
O=c1cc(-c2ccccc2)oc2ccc3ccccc3c12	CDK7 with cyclin H	enzyme activity	inhibitor	ADP detection		2.97
COc1cc(/C=N/n2c(C)nc3ccc(Br)cc3c2=O)ccc1O	F2	enzyme activity	inhibitor			42.5
O=C(CCN(Cc1ccc2c(c1)OCO2)Cc1ccc(Cl)c(O)c1F)NO	MEP1B	enzyme activity	inhibitor			0.146
COc1cc(/C=N/n2c(C)nc3ccc(C)cc3c2=O)ccc1OCc1ccccc1	F2	enzyme activity	inhibitor			26.6
CCOC(=O)C1=C(C)NC(C)=C(C(=O)OC)C1c1cccc([N+](=O)[O-])c1 (stereo not drawn)	KCNK18	ion flux	inhibitor			19.8
CC[C@@H](C(=O)Nc1ccc(C(N)=O)c(F)c1)n1cc(OC)c(-c2cc(Cl)ccc2-n2cc(C(F)(F)F)nn2)cc1=O	F2	enzyme activity	inhibitor			6.6
CCc1ccc(/C=N/n2c(C)nc3ccc(C)cc3c2=O)s1	F2	enzyme activity	inhibitor			269
O=c1cc(-c2ccc3c(c2)OCO3)oc2c1ccc1occc12	CDK7 with cyclin H	enzyme activity	inhibitor	ADP detection		> 100
COc1ccc(-c2nnc(-c3cc(OC(F)(F)F)ccc3-n3ccnc3)o2)cc1OC	GRM7	calcium signal	antagonist			0.6
